Several values for one entry are separate records, joined by “and”; a condition that tells them apart may be missing. Equal values may be shown once. Screen size: about 200,000 compounds; about 2,000 (1%) were called active.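 Rule for the calls: active = inhibition above the campaign mean inhibition of all tested compounds plus 3 SD (cut at about 20% in these data); inactive = the rest.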 Shown is part of a subset that was picked to be rich in actives.
These compounds were tested against Neuropeptide Y receptor type 1 (Homo sapiens) (UniProt P25929) (assay: NPY-Y1 receptor antagonists, primary screen, cell-based (AID 1040;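 note: 0% = DMSO wells given NPY plus isoproterenol and 100% = isoproterenol alone without NPY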)). Details: HEK293-CNG Y1 cells, membrane potential fluorescence; at 3.6 µM; stronger effect = higher value; NPY at EC95, then isoproterenol.
Outline: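 Material: HEK293 cells with Y1 receptor plus CNG channel; times: compound incubation 1 h at room temperature, readout 45 min post-stimulation; signal: fluorescence, membrane potential probe; read-out basis: fluorescence ratio normalized to % inhibition between controls; benchmarks: full-block control isoproterenol-only wells, zero-block control NPY plus isoproterenol wells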

Chain of Neuropeptide Y receptor type 1 (Homo sapiens) (P25929 whole entry, looked up): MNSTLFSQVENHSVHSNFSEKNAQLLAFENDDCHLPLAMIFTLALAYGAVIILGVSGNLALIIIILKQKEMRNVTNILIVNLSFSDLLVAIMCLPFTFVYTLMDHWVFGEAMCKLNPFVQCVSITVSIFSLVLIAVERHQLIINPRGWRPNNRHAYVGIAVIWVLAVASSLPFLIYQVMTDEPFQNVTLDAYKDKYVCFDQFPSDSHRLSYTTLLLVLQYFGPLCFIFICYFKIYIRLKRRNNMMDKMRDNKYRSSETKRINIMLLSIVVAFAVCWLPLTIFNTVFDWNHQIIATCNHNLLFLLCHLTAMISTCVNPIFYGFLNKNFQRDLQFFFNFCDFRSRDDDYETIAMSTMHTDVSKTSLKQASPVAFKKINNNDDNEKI

| SMILES | inhibition |
| --- | --- |
| O=S(=O)(Cc1ccccc1)c1nc2ccccc2n1Cc1ccccn1 | -1.06% (inactive) |
| COc1ccc(OC)c(NC(=O)CN(Cc2ccc(Cl)cc2)S(C)(=O)=O)c1 | -0.76% (inactive) |
| CCC(C)[C@@H](C(=O)N1CCNCC1)n1cc(CCCCN)nn1 (some centres undefined) | 1.85% (inactive) |
| C/C(=N\NC(=S)NCc1ccccc1)C1CCCCC1 | 3.71% (inactive) |
| COc1ccc(CN(C)C(=S)Nc2ccc(Cl)cc2Cl)cc1 | 3.26% (inactive) |
| CC(=O)Oc1ccccc1C1=NN(C(C)=O)C(c2ccccc2)C1 (centres undefined) | 1.31% (inactive) |
| COC(=O)c1ccc(C2C(Oc3ccccc3C)C(=O)N2CCc2ccc(OC)c(OC)c2)cc1 (centres undefined) | 8.91% (inactive) |
| COC(=O)C1=C(C)N(c2ccc(C)cc2)/C(=C/c2ccc(O)cc2)C1=O | 2.2% (inactive) |
| O=C(CN1C2=NCCN2c2ccccc21)c1cccs1 | 3.06% (inactive) |
| O=C(Nc1ccccc1N1CCCCC1)c1cccc(F)c1 | 13.7% (inactive) |
| CC1CCCN(CCOCCOc2ccccc2-c2ccccc2)C1 (centres undefined) | 12.5% (inactive) |
| Cc1nnc(SCC(=O)N2c3ccccc3C(C)(c3ccc(Cl)cc3)CC2(C)C)s1 (centres undefined) | 16.7% (inactive) |
| O=S(=O)(NCCSc1ccccn1)c1ccc(Cl)cc1 | 7.92% (inactive) |
| Clc1ccc(-c2cc(COc3ccccc3)no2)cc1Cl | 5% (inactive) |
| CCOc1ccccc1Nc1ccc(C(=O)O)cc1[N+](=O)[O-] | 3.86% (inactive) |
| CCOC(=O)/C(=N\Nc1ccccc1Cl)N(C)C1CCS(=O)(=O)C1 (centres undefined) | -1.74% (inactive) |
| COc1ccc(N2CCN(C(c3cc4ccc(C)cc4[nH]c3=O)c3nnnn3C3CCCC3)CC2)cc1 (centres undefined) | 0.99% (inactive) |
| CCc1cc2c(NC3CCCC3)ncnc2s1 | -1.37% (inactive) |
| c1ccc(-c2cc(N3CCCCC3)c3ccccc3n2)cc1 | 15.9% (inactive) |
| OC(COCC1COc2ccccc2O1)CN1CCN(c2ccc(F)cc2)CC1 (centres undefined) | -9.16% (inactive) |
| COc1ccc2oc(=O)c(C(=O)N3CCCC3)cc2c1 | 1% (inactive) |
| COc1ccccc1N1CCN(C(=O)CN(Cc2ccc(Cl)cc2)S(C)(=O)=O)CC1 | 20.4% (active) |
| CCNC(=O)COC(=O)/C=C/c1c(C)nn(Cc2cccc(OC)c2)c1Cl | 9.4% (inactive) |
| Cc1cccc(C(=O)Nc2ccccc2N2CCN(c3ccc(F)cc3)CC2)c1 | 6.05% (inactive) |

| SMILES | inhibition |
| --- | --- |
| COc1ccccc1NC(=O)CSc1nc2sc(C)c(C)c2c(=O)n1Cc1ccco1 | 9.58% (inactive) |
| CCN1CCN(C(C(=O)NC2CCCC2)c2cc3c(cc2[N+](=O)[O-])OCO3)CC1 (centres undefined) | -0.35% (inactive) |
| C=CCSc1nc2c(c(=O)[nH]1)C(C(C)C)C(C#N)=C(N)O2 (centres undefined) | 77.2% (active) |
| Cc1ccc(-n2nc3c(c2NC(=O)CCC2CCCCC2)CS(=O)C3)cc1 (centres undefined) | 8.28% (inactive) |
| O=c1c2ccccc2nc2n1C1(CCCCC1)Cc1ccccc1-2 | 32% (active) |
| COc1ccc(-c2nnc(SCC(=O)c3ccc4c(c3)OCCO4)o2)cc1 | -4.74% (inactive) |
| Cc1nc(-c2ccccc2)sc1C(=O)/C=C/c1ccccc1 | 21.8% (active) |
| N=c1c2c(-c3ccccc3)c(-c3ccccc3)oc2ncn1Cc1ccco1 | 25.5% (active) |
| O=C(CSc1cccc[n+]1[O-])c1ccc(Cl)cc1 | 0.77% (inactive) |
| Cc1cc2c(c(=O)n1C)C(C(C)C)C(C#N)=C(N)O2 (centres undefined) | 9.44% (inactive) |
| CC(=O)Nc1ccc(/C(C)=N/NC(=O)CN(c2ccccc2Br)S(C)(=O)=O)cc1 | -2.53% (inactive) |
| COc1ccccc1CNC(=O)c1cc(=O)c2ccccc2o1 | -4.58% (inactive) |
| O=C(CSc1nnnn1-c1ccc2c(c1)CCC2)Nc1ccc2c(c1)OCCO2 | 6.81% (inactive) |
| COc1ccc(C(=O)NN2C(=O)C3C(c4ccccc4)C=CC(c4ccccc4)C3C2=O)cc1 (centres undefined) | 11.3% (inactive) |
| CCCN(CC(=O)Nc1ccc(C(N)=O)cc1)CC(=O)Nc1ccccc1C | -0.18% (inactive) |
| O=C(COC(=O)C1CC2C=CC1C2)Nc1ccccc1 (centres undefined) | -2.39% (inactive) |
| c1ccc(-c2[nH]ncc2-c2nc3ccccc3[nH]2)cc1 | -3.83% (inactive) |
| CC1CN(CCCOc2ccccc2-c2ccccc2)CC(C)O1 (centres undefined) | 24.5% (active) |
| Cc1c(NC(=S)NC(=O)CCc2ccccc2)c(=O)n(-c2ccccc2)n1C | 4.67% (inactive) |
| COc1ccc(-c2cc(C(=O)n3cnc4ccccc43)c3ccccc3n2)cc1 | 26.2% (active) |
| CCO[C@H]1OC(C(=O)O)=C[C@@H](C2CCCCC2)[C@@H]1CCCO | -4.69% (inactive) |
| CC(Nc1nc(N2CCOCC2)nc2ccccc12)c1ccccc1 (centres undefined) | 8.28% (inactive) |
| O=C(Nc1cccc(F)c1)c1ccc(S(=O)(=O)N2CCCC2)cc1 | -0.82% (inactive) |
| CCc1ccc(OCC(=O)OCC(=O)c2c(N)n(C)c(=O)n(C)c2=O)cc1 | -0.61% (inactive) |

| SMILES | inhibition |
| --- | --- |
| C(=C\c1ccccc1)/CSc1nnc(-c2cccnc2)n1Cc1ccco1 | 9.54% (inactive) |
| Cc1ccccc1Nc1scc(-c2ccc(Br)cc2)[n+]1-c1ccccc1C | 31.6% (active) |
| CC(C[N+](C)(C)C)OC(N)=O (centres undefined) | -2.3% (inactive) |
| COc1ccc(N2CCN(CCCNC(=O)C3CCN(S(=O)(=O)N4CCOCC4)CC3)CC2)cc1 | -2.61% (inactive) |
| COc1ccc(C2Nc3ccccc3C(=O)N2c2ccc(Cl)cc2)cc1Cn1cc([N+](=O)[O-])cn1 (centres undefined) | 3.97% (inactive) |
| Cc1ccc(CSc2nc3[nH]ncc3c(=O)[nH]2)cc1 | 7.17% (inactive) |
| CS(=O)(=O)n1nc(-c2ccccc2)nc1NCc1ccco1 | -0.86% (inactive) |
| COc1ccccc1Nc1ncnc2c1oc1ccccc12 | 21.3% (active) |
| CCCCCCCCn1c2c(c(=N)c3c1CCC3)CCCC2 | 81.5% (active) |
| CN1CCNC(=O)C1CC(=O)NCCC1=CCCCC1 (centres undefined) | 1.21% (inactive) |
| CN(C)CCCO/N=C(\c1ccccc1)c1ccncc1 | -1.1% (inactive) |
| Cc1ccc(/C=N/NC(=O)c2sccc2OCc2ccc(F)cc2)cc1 | 27.2% (active) |
| COC(=O)COc1cccc2c(=O)n(CC(=O)NCCc3ccc(OC)c(OC)c3)ccc12 | -1.97% (inactive) |
| O=C(CCCn1c(SCC(=O)c2ccc(F)cc2)nc2ccccc2c1=O)NCc1ccco1 | 3.6% (inactive) |
| O=C(Nc1ccccc1Cl)c1ccc2nsnc2c1 | 0.69% (inactive) |
| O=C(CCC(=O)OCc1ccc(Cl)cc1)Nc1ccccc1 | -2.82% (inactive) |
| O=C(CC1CCCCC1)Nc1c2c(nn1-c1ccc(F)cc1)CS(=O)(=O)C2 | 46.3% (active) |
| N#Cc1cnn2cc(CCN3CCOCC3)c(-c3ccc(F)cc3)nc12 | -1.23% (inactive) |
| Cc1ccc(C)c2[nH]c(=O)c(CCNC(=O)c3cccs3)cc12 | 1.69% (inactive) |
| O=C(CSc1nnnn1C1CCCC1)Nc1ccc2c(c1)OCCO2 | 22.9% (active) |
| CC(Oc1ccc2ccccc2c1)C(=O)NNC(=S)NC(=O)c1ccco1 (centres undefined) | 21.9% (active) |
| Cc1ccsc1C(C(=O)NC1CCCCC1)N(C(=O)Cc1cccs1)C1CC1 (centres undefined) | 4.38% (inactive) |
| Cc1ccc(C(=O)C[n+]2cc(-c3ccccc3)n3c2CCCCC3)cc1 | 30.8% (active) and 55.8% (active) |
| COC(=O)c1ccc(CSc2ccccc2C)o1 | -3.04% (inactive) |

| SMILES | inhibition |
| --- | --- |
| CC(=O)N1CCN(S(=O)(=O)c2cccc(C(=O)NC3CCC(C)CC3)c2)CC1 (centres undefined) | 1.65% (inactive) |
| Cc1cccc(OCCC(=O)Nc2cc(S(=O)(=O)N3CCCCC3)ccc2N2CCOCC2)c1 | 2.92% (inactive) |
| CCc1ccccc1NC(=O)CN(C)C(=O)COc1ccc(C)nc1[N+](=O)[O-] | -0.59% (inactive) |
| CC(=O)c1ccc(N2CCN(S(=O)(=O)c3c(C)[nH]c(=O)[nH]c3=O)CC2)cc1 | -3.11% (inactive) |
| Cc1nc(-c2ccccc2)cn2c1nc1ccccc12 | 5.56% (inactive) |
| CCCOc1ccc(N/C=C/C(=O)C(C)(C)C)cc1 | -0.02% (inactive) |
| COC(=O)c1ccc(COC(=O)c2c(C)nn(Cc3ccccc3Cl)c2Cl)o1 | 22.2% (active) |
| Cc1ccc(O)c(CCc2ccccc2)n1 | 1.07% (inactive) |
| COCCNC(=O)C(c1ccc(C)o1)N(Cc1ccccc1)C(=O)Cn1nnc2ccccc21 (centres undefined) | 7.77% (inactive) |
| Cc1cc(C)c(NC(=O)C[N+](C)(C)CC(O)COc2cccc3ccccc23)c(C)c1 (centres undefined) | -12.8% (inactive) |
| ClC1(Cl)CC1CSc1ncn[nH]1 (centres undefined) | 3.1% (inactive) |
| CSCC[C@H](NC(=O)OC(C)(C)C)C(=O)N/N=C/c1cc2ccc(C)cc2nc1Cl | -2.75% (inactive) |
| O=C(/C=C\c1cn(-c2ccccc2)nc1-c1cccs1)N1CCOCC1 | 4.67% (inactive) |
| Cc1cc(O)ccc1-c1cnc2ccccc2n1 | -0.67% (inactive) |
| O=C(O)c1ccc(/C=N/NC(=S)NCc2ccccc2)cc1 | 4.72% (inactive) |
| Cc1ccc(-c2nnc(SCC(=O)N/N=C/c3cccs3)n2-c2ccc(C)cc2)cc1 | 0.85% (inactive) |
| CS/C(=C\[N+](=O)[O-])Nc1ccc(C)cc1 | 10.6% (inactive) |
| CCCOC(=O)c1[nH]c2c(c1C)C(=O)CC(c1cc(OC)c(OC)c(OC)c1)C2 (centres undefined) | -8.2% (inactive) |
| O=S(=O)(O)c1nc2ccccc2n1Cc1ccc(Cl)cc1 | 21.2% (active) |
| CC(NC(=O)COC(=O)c1ccc(Cl)cc1O)c1ccc(F)cc1 (centres undefined) | -0.49% (inactive) |
| COC(=O)c1ccc(COC(=O)c2cnccn2)cc1 | -0.5% (inactive) |
| O=C1c2cccnc2C(Nc2ccc(S(=O)(=O)N3CCCCCC3)cc2)N1Cc1ccccc1 (centres undefined) | 30.7% (active) |

From PubChem BioAssay AID1040 (The Scripps Research Institute Molecular Screening Center, 2008)
